Source: ChEMBL document CHEMBL1155815, “Design, synthesis, and biological evaluation of Mannich bases of heterocyclic chalcone analogs as cytotoxic agents” (Bioorg Med Chem, 2008)
Values after ≈ are worked out from the molar mass of the structure shown. Active and inactive are the calls of the source. No cut-off for these calls is given here.

Columns and labels:
Assay type in all cases: functional, cell-based
MCF7 = experiment: Cytotoxicity against human MCF7 cells after 3 days by SRB assay; settings: for EC50: MCF7, 72 h
Method in brief: (§1)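 Cells grown in RPMI-1640 with HEPES, 0.25% sodium bicarbonate, 10% FBS and kanamycin. Freshly trypsinized cells were seeded at 1500–7500 per well and compounds added from DMSO-diluted stock. After 3 days, attached cells were fixed with cold 50% TCA, stained with 0.4% SRB, and absorbance read after dye solubilization. EC50 = 50% growth reduction, averaged over ≥3 independent determinations.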

PC-3 = experiment: Cytotoxicity against human PC3 cells after 3 days by SRB assay; settings: for EC50: PC-3, 72 h; method in brief: as §1
KB [1] = experiment: Cytotoxicity against vinblastine-resistant human KB cells after 3 days by SRB assay; settings: in the assay text read “vincristine-resistant” for “vinblastine-resistant”; for EC50: 72 h; method in brief: as §1
KB [2] = experiment: Cytotoxicity against human KB cells after 3 days by SRB assay; settings: for EC50: 72 h; method in brief: as §1

| Compound | EC50 (MCF7) | EC50 (PC-3) | EC50 (KB [1]) | EC50 (KB [2]) | Activity (PC-3) | Activity (KB [1]) | Activity (KB [2]) | Activity (MCF7) |
| --- | --- | --- | --- | --- | --- | --- | --- | --- |
| COc1ccc(/C=C/C(=O)c2ccco2)c(CN2CCCCC2)c1O | 0.47 mg/L (≈ 1.38 µM) | 3.07 mg/L (≈ 8.99 µM) | 2.61 mg/L (≈ 7.64 µM) | 5.18 mg/L (≈ 15.2 µM) | – | – | – | – |
| COc1ccc(/C=C/C(=O)c2cccs2)c(CN2CCCCC2)c1O | 0.11 mg/L (≈ 0.308 µM) | 2.02 mg/L (≈ 5.65 µM) | 2.09 mg/L (≈ 5.85 µM) | 2.93 mg/L (≈ 8.2 µM) | – | – | – | – |
| CC(C)Oc1ccc(C(=O)/C=C/c2cccs2)c(O)c1CN1CCOCC1 | 0.66 mg/L (≈ 1.7 µM) | 2.8 mg/L (≈ 7.23 µM) | 1.45 mg/L (≈ 3.74 µM) | 5.12 mg/L (≈ 13.2 µM) | – | – | – | – |
| CCOc1cc(O)c(C(=O)/C=C/c2ccccn2)cc1CN1CCOCC1 | 4.13 mg/L (≈ 11.2 µM) | 3.14 mg/L (≈ 8.52 µM) | 5.55 mg/L (≈ 15.1 µM) | 5.72 mg/L (≈ 15.5 µM) | – | – | – | – |
| COc1ccc(/C=C/C(=O)c2cc(CN3CCOCC3)c(OC)cc2O)cc1 | 2.74 mg/L (≈ 7.15 µM) | 8.11 mg/L (≈ 21.2 µM) | 6.58 mg/L (≈ 17.2 µM) | 9.6 mg/L (≈ 25 µM) | – | – | – | – |
| CCOc1cc(O)c(C(=O)/C=C/c2cccnc2)cc1CN1CCOCC1 | 10.6 mg/L (≈ 28.8 µM) | – | – | – | inactive | inactive | inactive | – |
| O=C(/C=C/c1ccco1)c1ccc(O)c(CN2CCOCC2)c1 | 4.87 mg/L (≈ 15.5 µM) | 7.43 mg/L (≈ 23.7 µM) | 3.27 mg/L (≈ 10.4 µM) | 6.12 mg/L (≈ 19.5 µM) | – | – | – | – |
| O=C(/C=C/c1ccncc1)c1ccc(CN2CCOCC2)c(O)c1 | 1.23 mg/L (≈ 3.79 µM) | 1.87 mg/L (≈ 5.76 µM) | 2.62 mg/L (≈ 8.08 µM) | 1.95 mg/L (≈ 6.01 µM) | – | – | – | – |
| O=C(/C=C/c1cccnc1)c1ccc(CN2CCOCC2)c(O)c1 | 0.67 mg/L (≈ 2.07 µM) | 0.9 mg/L (≈ 2.77 µM) | 1.17 mg/L (≈ 3.61 µM) | 2.17 mg/L (≈ 6.69 µM) | – | – | – | – |
| CC(C)=CCOc1ccc(C(=O)/C=C/c2sccc2C)c(O)c1CN1CCOCC1 | 3.19 mg/L (≈ 7.46 µM) | – | 7.21 mg/L (≈ 16.9 µM) | 8.43 mg/L (≈ 19.7 µM) | inactive | – | – | – |
| COc1cc(O)c(C(=O)/C=C/c2cccs2)cc1CN1CCOCC1 | 3.12 mg/L (≈ 8.68 µM) | 6.6 mg/L (≈ 18.4 µM) | 6.25 mg/L (≈ 17.4 µM) | 7.75 mg/L (≈ 21.6 µM) | – | – | – | – |
| O=C(/C=C/c1cccs1)c1ccc(O)c(CN2CCOCC2)c1 | 5.62 mg/L (≈ 17.1 µM) | 6.49 mg/L (≈ 19.7 µM) | 2.58 mg/L (≈ 7.83 µM) | 5.14 mg/L (≈ 15.6 µM) | – | – | – | – |
| O=C(/C=C/c1ccccn1)c1cc(CN2CCOCC2)c(O)c(CN2CCOCC2)c1 | 1.34 mg/L (≈ 3.16 µM) | 1.72 mg/L (≈ 4.06 µM) | 2.27 mg/L (≈ 5.36 µM) | 2.31 mg/L (≈ 5.45 µM) | – | – | – | – |
| CCOc1cc(O)c(C(=O)/C=C/c2ccc(C)o2)cc1CN1CCOCC1 | – | – | – | – | inactive | inactive | inactive | inactive |
| COc1ccc(/C=C/C(=O)c2cccc(C)c2)c(CN2CCOCC2)c1O | 0.42 mg/L (≈ 1.14 µM) | 0.66 mg/L (≈ 1.8 µM) | 0.6 mg/L (≈ 1.63 µM) | 1.12 mg/L (≈ 3.05 µM) | – | – | – | – |
| CCOc1cc(O)c(C(=O)/C=C/c2ccco2)cc1CN1CCOCC1 | 20 mg/L (≈ 56 µM) | – | – | – | inactive | inactive | inactive | – |
| Cc1ccsc1/C=C/C(=O)c1cc(CN2CCOCC2)c(O)c(CN2CCOCC2)c1 | 16.2 mg/L (≈ 36.6 µM) | 12.1 mg/L (≈ 27.3 µM) | 12 mg/L (≈ 27.1 µM) | 9.92 mg/L (≈ 22.4 µM) | – | – | – | – |
| O=C(/C=C/c1cccnc1)c1ccc(O)c(CN2CCOCC2)c1 | 0.29 mg/L (≈ 0.894 µM) | 0.68 mg/L (≈ 2.1 µM) | 0.69 mg/L (≈ 2.13 µM) | 2.11 mg/L (≈ 6.5 µM) | – | – | – | – |

| Compound | EC50 (MCF7) | EC50 (PC-3) | EC50 (KB [1]) | EC50 (KB [2]) | Activity (PC-3) | Activity (KB [1]) | Activity (KB [2]) | Activity (MCF7) |
| --- | --- | --- | --- | --- | --- | --- | --- | --- |
| COc1ccc(/C=C/C(=O)c2cccnc2)c(CN2CCCCC2)c1O | 0.3 mg/L (≈ 0.851 µM) | 6.77 mg/L (≈ 19.2 µM) | 2.64 mg/L (≈ 7.49 µM) | 6.14 mg/L (≈ 17.4 µM) | – | – | – | – |
| COc1ccc(C(=O)/C=C/c2ccccn2)c(O)c1CN1CCOCC1 | 0.25 mg/L (≈ 0.705 µM) | 10.5 mg/L (≈ 29.7 µM) | 1.13 mg/L (≈ 3.19 µM) | 3.41 mg/L (≈ 9.62 µM) | – | – | – | – |
| O=C(/C=C/c1ccco1)c1cccc(O)c1CN1CCOCC1 | 4.7 mg/L (≈ 15 µM) | 3.8 mg/L (≈ 12.1 µM) | 5.77 mg/L (≈ 18.4 µM) | 5.63 mg/L (≈ 18 µM) | – | – | – | – |
| CC(C)Oc1cc(O)c(C(=O)/C=C/c2cccs2)cc1CN1CCOCC1 | 0.24 mg/L (≈ 0.619 µM) | 4.04 mg/L (≈ 10.4 µM) | 5.02 mg/L (≈ 13 µM) | 9.44 mg/L (≈ 24.4 µM) | – | – | – | – |
| O=C(/C=C/c1ccncc1)c1ccc(O)c(CN2CCOCC2)c1 | 0.15 mg/L (≈ 0.462 µM) | 0.1 mg/L (≈ 0.308 µM) | 0.41 mg/L (≈ 1.26 µM) | 0.74 mg/L (≈ 2.28 µM) | – | – | – | – |
| O=C(/C=C/c1ccccc1)c1cccc(O)c1CN1CCOCC1 | 0.28 mg/L (≈ 0.866 µM) | 0.33 mg/L (≈ 1.02 µM) | 0.36 mg/L (≈ 1.11 µM) | 0.83 mg/L (≈ 2.57 µM) | – | – | – | – |
| O=C(/C=C/c1ccccn1)c1ccc(CN2CCOCC2)c(O)c1 | 0.43 mg/L (≈ 1.33 µM) | 0.83 mg/L (≈ 2.56 µM) | 0.68 mg/L (≈ 2.1 µM) | 1.3 mg/L (≈ 4.01 µM) | – | – | – | – |
| CCOc1cc(O)c(C(=O)/C=C/c2sccc2C)cc1CN1CCOCC1 | – | – | – | – | inactive | inactive | inactive | inactive |
| O=C(/C=C/c1ccccn1)c1ccc(CN2CCOCC2)c(O)c1CN1CCOCC1 | 0.46 mg/L (≈ 1.09 µM) | 0.44 mg/L (≈ 1.04 µM) | 0.71 mg/L (≈ 1.68 µM) | 0.82 mg/L (≈ 1.94 µM) | – | – | – | – |
| COc1cc(O)c(C(=O)/C=C/c2ccco2)cc1CN1CCOCC1 | 1.51 mg/L (≈ 4.4 µM) | 16.8 mg/L (≈ 48.9 µM) | 8.12 mg/L (≈ 23.6 µM) | 13.5 mg/L (≈ 39.4 µM) | – | – | – | – |
| O=C(/C=C/c1ccccn1)c1ccc(O)c(CN2CCOCC2)c1 | 0.12 mg/L (≈ 0.37 µM) | 0.31 mg/L (≈ 0.956 µM) | 0.3 mg/L (≈ 0.925 µM) | 0.73 mg/L (≈ 2.25 µM) | – | – | – | – |
| Cc1ccsc1/C=C/C(=O)c1cccc(O)c1CN1CCOCC1 | 1.12 mg/L (≈ 3.26 µM) | 2.73 mg/L (≈ 7.95 µM) | 1.64 mg/L (≈ 4.78 µM) | 5.7 mg/L (≈ 16.6 µM) | – | – | – | – |
| O=C(/C=C/c1cccs1)c1cccc(O)c1CN1CCOCC1 | 1.66 mg/L (≈ 5.04 µM) | 1.09 mg/L (≈ 3.31 µM) | 2.15 mg/L (≈ 6.53 µM) | 2.84 mg/L (≈ 8.62 µM) | – | – | – | – |
| O=C(/C=C/c1ccccc1)c1ccc(O)c(CN2CCOCC2)c1 | 0.15 mg/L (≈ 0.464 µM) | 0.18 mg/L (≈ 0.557 µM) | 0.69 mg/L (≈ 2.13 µM) | 2.11 mg/L (≈ 6.52 µM) | – | – | – | – |
| O=C(/C=C/c1ccccn1)c1ccc(O)c(CN2CCOCC2)c1O | 0.08 mg/L (≈ 0.235 µM) | 0.95 mg/L (≈ 2.79 µM) | 0.8 mg/L (≈ 2.35 µM) | 1.54 mg/L (≈ 4.52 µM) | – | – | – | – |
| COc1cc(O)c(C(=O)/C=C/c2cccnc2)cc1CN1CCOCC1 | 0.1 mg/L (≈ 0.282 µM) | 0.84 mg/L (≈ 2.37 µM) | 4.64 mg/L (≈ 13.1 µM) | – | – | – | inactive | – |
| COc1cc(O)c(C(=O)/C=C/c2ccccc2)cc1CN1CCOCC1 | 0.03 mg/L (≈ 0.0849 µM) | 0.78 mg/L (≈ 2.21 µM) | 3.5 mg/L (≈ 9.9 µM) | 14.9 mg/L (≈ 42.2 µM) | – | – | – | – |
| CCOc1cc(O)c(C(=O)/C=C/c2ccccc2)cc1CN1CCOCC1 | 5.24 mg/L (≈ 14.3 µM) | 6.72 mg/L (≈ 18.3 µM) | 9.92 mg/L (≈ 27 µM) | – | – | – | inactive | – |
